# From PubChem BioAssay
# An excerpt weighted towards active compounds, which were near 2.3% of everything screened.
# TRPC6 inhibitor = inhibitors of mouse TRPC6 channel. HEK293-TRPC6, membrane potential dye, ACh-evoked depolarization; stronger effect = lower value. B-score at 10 µM. hit rate 1.1% among 310,000;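 active = B-score under library mean minus 3 SD, initial fluorescence not abnormally high, positive integrated signal ratio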;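 also: B-score derived from integrated fluorescence ratio over the kinetic read; more negative B-score means stronger inhibition of depolarization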
# Target sequence (Q61143 whole entry, looked up): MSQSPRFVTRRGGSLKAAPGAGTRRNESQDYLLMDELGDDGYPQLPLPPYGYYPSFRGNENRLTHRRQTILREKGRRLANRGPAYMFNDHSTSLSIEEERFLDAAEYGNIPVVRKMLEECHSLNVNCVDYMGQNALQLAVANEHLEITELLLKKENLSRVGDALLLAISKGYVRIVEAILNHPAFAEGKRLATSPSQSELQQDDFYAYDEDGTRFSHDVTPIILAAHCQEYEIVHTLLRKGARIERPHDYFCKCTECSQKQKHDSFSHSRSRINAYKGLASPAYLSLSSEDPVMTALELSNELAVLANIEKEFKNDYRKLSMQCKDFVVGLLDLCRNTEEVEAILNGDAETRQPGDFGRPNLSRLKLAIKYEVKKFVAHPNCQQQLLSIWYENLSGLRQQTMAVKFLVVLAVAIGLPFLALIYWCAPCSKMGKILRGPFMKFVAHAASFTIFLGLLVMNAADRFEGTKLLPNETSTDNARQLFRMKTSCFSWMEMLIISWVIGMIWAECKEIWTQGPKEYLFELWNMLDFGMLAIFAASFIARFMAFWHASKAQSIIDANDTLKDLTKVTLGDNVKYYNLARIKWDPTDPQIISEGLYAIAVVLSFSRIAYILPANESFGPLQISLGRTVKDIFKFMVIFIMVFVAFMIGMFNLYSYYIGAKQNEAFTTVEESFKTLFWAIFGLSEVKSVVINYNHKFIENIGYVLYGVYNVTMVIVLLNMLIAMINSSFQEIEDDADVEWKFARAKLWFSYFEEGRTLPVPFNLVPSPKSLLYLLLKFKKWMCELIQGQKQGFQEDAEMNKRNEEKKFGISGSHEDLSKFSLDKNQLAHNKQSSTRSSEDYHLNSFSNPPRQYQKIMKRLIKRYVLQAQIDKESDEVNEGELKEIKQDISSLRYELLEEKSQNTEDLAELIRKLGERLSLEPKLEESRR
# TRPC4 inh = blocks the mouse TRPC4 cation channel. Q9QUQ5. HEK293 TRPC4beta/mu-opioid, DAMGO-evoked Fluo4 calcium flux; stronger effect = lower value. B-score at 10 µM. hit rate 0.39% among 300,000. AID 2247;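 active = B-score over 3 SD under the library average, no early fluorescence shift, positive overall ratio signal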
#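 Assay system – HEK293 line stably carrying TRPC4beta and mu-opioid receptor · Doses – single dose · Detection – Fluo4 calcium-dye fluorescence, kinetic read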
# TRPC4 act = activators of mouse TRPC4 channel. B-score at 10 µM. Q9QUQ5. AID 2237. hit rate 0.49% among 310,000. HEK293 TRPC4beta/mu-opioid, Fluo4 calcium fluorescence; stronger effect = higher value;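 active = B-score above 5 SD of library B-scores, and initial fluorescence ratio not above library mean plus 5 SD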;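 also: positive B-score marks a calcium rise read as TRPC4 activation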
#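 System: HEK293 cells stably co-expressing mouse TRPC4beta and mu-opioid receptor; Schedule: Fluo4 dye loading 45 min at room temperature, 110 s recording; Detection: Fluo4 fluorescence, kinetic; Evaluation: B-scored integrated calcium fluorescence ratio; Controls: buffer (low) and maximal DAMGO (high).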
# TRPC4 PAM = allosteric potentiators of mouse TRPC4 channel; HEK293 TRPC4beta/mu-opioid, DAMGO EC20, Fluo-4 Ca2+ flux; stronger effect = higher value; B-score at 10 µM; hit rate 0.42% among 310,000;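 active = B-score of calcium response area above 5 SD of library B-scores, with initial fluorescence ratio within 5 SD of library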;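 also: B-score of integrated fluorescence ratio over time as area under calcium response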
# TRPC6 activator = activators of mouse TRPC6 channel; Q61143; HEK293-TRPC6 membrane potential dye fluorescence; stronger effect = higher value; B-score at 10 µM; hit rate 0.13% among 310,000;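 active = B-score of the integrated fluorescence ratio above library mean plus 3 SD, and starting fluorescence ratio within library mean plus 5 SD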;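 also: higher score means more depolarization so channel activation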
# * marks the source's active call; other numbers are inactive results; i = inactive.
SMILES,TRPC6 inhibitor,TRPC4 inh,TRPC4 act,TRPC4 PAM,TRPC6 activator
COc1cccc(OC)c1NC(=O)Cn1nc(-c2ccc3c(c2)OCCO3)ccc1=O,i,i,i,i,i
Cc1ccccc1OCCNc1cc(N2CCNCC2)ccc1[N+](=O)[O-],-7.94*,i,i,14*,i
COCCCNc1nc2cc(OC)c(OC)cc2c2nc(-c3ccccc3)nn12,i,i,i,i,i
CCN1CCN(S(=O)(=O)c2ccc(Cl)c(C(=O)Nc3nnc(C)s3)c2)CC1,i,i,50*,i,i
O=C(NC1CC2CCCC(C1)N2Cc1ccco1)NC12CC3CC(CC(C3)C1)C2 (stereo unspecified),i,i,i,i,i
CN(C)C(CNC(=O)c1cccc(S(=O)(=O)N(C)C)c1)c1ccccc1 (stereo unspecified),i,i,109*,i,i
CCOC(=O)c1ccc2nc(C)cc(Nc3cccc(C(=O)O)c3)c2c1,i,i,i,i,i
Cc1ccc(C(=O)Nc2c(-c3cccs3)nc3cc(C)ccn23)cc1,i,i,i,i,i
COc1cccc(N(CC(=O)NC(C)c2ccccc2)S(C)(=O)=O)c1 (stereo unspecified),i,i,i,i,i
CC1CC(C)CN(CCCOc2ccccc2[N+](=O)[O-])C1 (stereo unspecified),i,i,48*,i,i
Cc1c(N(C)S(=O)(=O)c2cc(C(=O)NCC3CCCO3)ccc2Cl)c(=O)n(-c2ccccc2)n1C (stereo unspecified),i,-7*,i,i,i
O=C(CCS(=O)(=O)c1ccccc1)NCCS(=O)(=O)c1ccccc1,i,i,i,i,i
O=Cc1cc(Cl)ccc1OCCN1CCC(Cc2ccccc2)CC1,i,i,i,i,i
O=C1NC2(CCCCC2)N(C(=O)c2ccccc2)C2=C1CCCC2,i,i,i,i,i
Cc1ccc(C(=O)Nc2cccc(C(F)(F)F)c2)cc1Nc1cncnc1,i,i,i,i,i
N#Cc1c(-c2cccs2)nc(SCc2ccc(Cl)cc2)[nH]c1=O,i,-7*,i,15*,i
CC(NC(=O)c1ccccc1NC(=O)CN1CCc2ccccc2C1)c1ccccc1 (stereo unspecified),i,i,i,15*,i
CC1CC(C)CN(CCCNC(=O)c2ccc3c(c2)N(Cc2ccccc2)C(=O)c2ccccc2S3=O)C1 (stereo unspecified),i,i,85*,i,i
CCOc1ccc(Br)cc1C(=O)N/N=C/c1c[nH]c2ccccc12,i,i,i,i,i
CC(=O)Nc1c(C)cc(S(C)(=O)=O)cc1C,i,i,i,i,i
O=C(NCc1ccccc1)C1=C[C@H](c2ccc(C(F)(F)F)cc2)C[C@H](OCc2ccc(CO)cc2)O1,i,i,i,19*,i
CN1CCN(C(=O)C2=C[C@H](c3ccc(C(F)(F)F)cc3)C[C@H](OCCCCO)O2)CC1,i,i,i,i,i
c1ccc(CN2CCN(c3nc4ccccc4s3)CC2)cc1,i,i,i,17*,i
CCN(CC)S(=O)(=O)c1ccc(Cl)c(C(=O)Nc2nnc(C)s2)c1,i,i,i,i,i
O=C(Cn1c(-c2cncs2)nc2ccccc21)NCc1ccccc1,i,i,i,i,i
SMILES,TRPC6 inhibitor,TRPC4 inh,TRPC4 act,TRPC4 PAM,TRPC6 activator
N=C(N)SCc1ccc(O)c([N+](=O)[O-])c1,i,i,i,i,i
COc1nc(OC)nc(N2CCC(C(=O)NCc3cccs3)CC2)n1,i,i,i,i,i
O=C(Nc1ccc(NS(=O)(=O)c2ccccc2)cc1)c1ccccc1,i,i,i,i,i
COc1ccccc1N1CCN(C2CCCN(Cc3ccccc3OCCO)C2)CC1 (stereo unspecified),i,i,i,12*,i
O=C(N/N=C/c1cc2c(cc1Br)OCO2)c1cc2ccccc2o1,i,-7*,i,i,i
Cc1cccc2sc(N(CCN(C)C)C(=O)c3cc(Cl)sc3Cl)nc12,i,i,i,12*,i
N/C(=N\OC(=O)CCC1CCCCC1)c1ccc([N+](=O)[O-])cc1,i,i,i,i,i
CCOc1ccc(C2C=C(c3ccccc3)Nc3nnnn32)cc1 (stereo unspecified),i,i,i,i,i
Cc1cc(Br)cc(C)c1OCCCCN(C)C,i,i,i,35*,i
COC(=O)c1ccc(N2CN=C(c3ccc(C)cc3)NC2=S)cc1,i,i,i,i,i
COc1ccc(N2CCN(C(=O)c3ccc(F)cc3)CC2)c([N+](=O)[O-])c1,i,i,i,i,i
CCNC(=O)OCC(CC)NC(=O)OCC(C)C (stereo unspecified),i,i,i,i,i
O=C(NC1CCCC1)c1ccc(Cn2c(=O)[nH]c3ccsc3c2=O)cc1,i,i,i,i,i
COc1ccccc1NS(=O)(=O)c1cccc(C(=O)NC2CCN(Cc3ccccc3)CC2)c1,i,-8*,52*,i,i
COc1ccc(CCN(C)C(=O)C2CCCN(C3CCN(Cc4ccccc4)CC3)C2)cc1OC (stereo unspecified),i,i,131*,i,i
Cc1ccc(N2CC(C(=O)Nc3cc(C(F)(F)F)ccc3N3CCCC3)CC2=O)cc1 (stereo unspecified),i,i,i,i,i
O=C1CC2(CCN(S(=O)(=O)c3ccccc3F)CC2)Oc2ccccc21,i,i,i,30*,i
Cc1cccc(OCCCCCn2ccnc2)c1,i,i,i,14*,i
CCN1/C(=C\c2ccc3cc(C)ccc3[n+]2CC)Sc2cc(C)c(C)cc21,i,i,131*,29*,i
c1ccc(OCCCCn2cnc3ccccc32)cc1,i,i,i,i,i
Cc1c(N(C)S(=O)(=O)c2cccc(C(=O)NCC3CCCO3)c2)c(=O)n(-c2ccccc2)n1C (stereo unspecified),i,i,i,i,i
Cc1nnc2n(Cc3ccccc3)c(=O)c3c4c(sc3n12)COC(C(C)C)C4 (stereo unspecified),i,i,i,11*,i
Cc1cc(C(=O)N(C)CC(=O)Nc2cccc(F)c2)no1,i,i,i,i,i
CCC1(c2ccc(F)cc2)NC(=O)N(CC(=O)Nc2cccc(S(=O)(=O)N3CCCCC3)c2)C1=O (stereo unspecified),i,i,i,12*,i
Cc1nn(CC(=O)Nc2ccc(Br)cc2F)c(=O)c2cccn12,i,i,i,i,i
